inhibition, IC50 and Ratio IC50 data for 20 molecules are collected here from ChEMBL document CHEMBL1143108, “Design and SAR of selective T-type calcium channel antagonists containing a biaryl sulfonamide core” (Bioorg Med Chem Lett, 2008).

The target in test [1] is T1, Voltage-dependent T-type calcium channel subunit alpha-1H (Homo sapiens, UniProt O95180). Description: Antagonist activity at human alpha1H T-type calcium channel expressed in HEK293 cells at 1 uM by patch clamp technique. It counts as functional, cell-based. A digest of the protocol: (§1)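 Whole-cell patch clamp. Peak inward current measured before and after compound addition to the bath.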
T1 sequence (O95180 whole entry): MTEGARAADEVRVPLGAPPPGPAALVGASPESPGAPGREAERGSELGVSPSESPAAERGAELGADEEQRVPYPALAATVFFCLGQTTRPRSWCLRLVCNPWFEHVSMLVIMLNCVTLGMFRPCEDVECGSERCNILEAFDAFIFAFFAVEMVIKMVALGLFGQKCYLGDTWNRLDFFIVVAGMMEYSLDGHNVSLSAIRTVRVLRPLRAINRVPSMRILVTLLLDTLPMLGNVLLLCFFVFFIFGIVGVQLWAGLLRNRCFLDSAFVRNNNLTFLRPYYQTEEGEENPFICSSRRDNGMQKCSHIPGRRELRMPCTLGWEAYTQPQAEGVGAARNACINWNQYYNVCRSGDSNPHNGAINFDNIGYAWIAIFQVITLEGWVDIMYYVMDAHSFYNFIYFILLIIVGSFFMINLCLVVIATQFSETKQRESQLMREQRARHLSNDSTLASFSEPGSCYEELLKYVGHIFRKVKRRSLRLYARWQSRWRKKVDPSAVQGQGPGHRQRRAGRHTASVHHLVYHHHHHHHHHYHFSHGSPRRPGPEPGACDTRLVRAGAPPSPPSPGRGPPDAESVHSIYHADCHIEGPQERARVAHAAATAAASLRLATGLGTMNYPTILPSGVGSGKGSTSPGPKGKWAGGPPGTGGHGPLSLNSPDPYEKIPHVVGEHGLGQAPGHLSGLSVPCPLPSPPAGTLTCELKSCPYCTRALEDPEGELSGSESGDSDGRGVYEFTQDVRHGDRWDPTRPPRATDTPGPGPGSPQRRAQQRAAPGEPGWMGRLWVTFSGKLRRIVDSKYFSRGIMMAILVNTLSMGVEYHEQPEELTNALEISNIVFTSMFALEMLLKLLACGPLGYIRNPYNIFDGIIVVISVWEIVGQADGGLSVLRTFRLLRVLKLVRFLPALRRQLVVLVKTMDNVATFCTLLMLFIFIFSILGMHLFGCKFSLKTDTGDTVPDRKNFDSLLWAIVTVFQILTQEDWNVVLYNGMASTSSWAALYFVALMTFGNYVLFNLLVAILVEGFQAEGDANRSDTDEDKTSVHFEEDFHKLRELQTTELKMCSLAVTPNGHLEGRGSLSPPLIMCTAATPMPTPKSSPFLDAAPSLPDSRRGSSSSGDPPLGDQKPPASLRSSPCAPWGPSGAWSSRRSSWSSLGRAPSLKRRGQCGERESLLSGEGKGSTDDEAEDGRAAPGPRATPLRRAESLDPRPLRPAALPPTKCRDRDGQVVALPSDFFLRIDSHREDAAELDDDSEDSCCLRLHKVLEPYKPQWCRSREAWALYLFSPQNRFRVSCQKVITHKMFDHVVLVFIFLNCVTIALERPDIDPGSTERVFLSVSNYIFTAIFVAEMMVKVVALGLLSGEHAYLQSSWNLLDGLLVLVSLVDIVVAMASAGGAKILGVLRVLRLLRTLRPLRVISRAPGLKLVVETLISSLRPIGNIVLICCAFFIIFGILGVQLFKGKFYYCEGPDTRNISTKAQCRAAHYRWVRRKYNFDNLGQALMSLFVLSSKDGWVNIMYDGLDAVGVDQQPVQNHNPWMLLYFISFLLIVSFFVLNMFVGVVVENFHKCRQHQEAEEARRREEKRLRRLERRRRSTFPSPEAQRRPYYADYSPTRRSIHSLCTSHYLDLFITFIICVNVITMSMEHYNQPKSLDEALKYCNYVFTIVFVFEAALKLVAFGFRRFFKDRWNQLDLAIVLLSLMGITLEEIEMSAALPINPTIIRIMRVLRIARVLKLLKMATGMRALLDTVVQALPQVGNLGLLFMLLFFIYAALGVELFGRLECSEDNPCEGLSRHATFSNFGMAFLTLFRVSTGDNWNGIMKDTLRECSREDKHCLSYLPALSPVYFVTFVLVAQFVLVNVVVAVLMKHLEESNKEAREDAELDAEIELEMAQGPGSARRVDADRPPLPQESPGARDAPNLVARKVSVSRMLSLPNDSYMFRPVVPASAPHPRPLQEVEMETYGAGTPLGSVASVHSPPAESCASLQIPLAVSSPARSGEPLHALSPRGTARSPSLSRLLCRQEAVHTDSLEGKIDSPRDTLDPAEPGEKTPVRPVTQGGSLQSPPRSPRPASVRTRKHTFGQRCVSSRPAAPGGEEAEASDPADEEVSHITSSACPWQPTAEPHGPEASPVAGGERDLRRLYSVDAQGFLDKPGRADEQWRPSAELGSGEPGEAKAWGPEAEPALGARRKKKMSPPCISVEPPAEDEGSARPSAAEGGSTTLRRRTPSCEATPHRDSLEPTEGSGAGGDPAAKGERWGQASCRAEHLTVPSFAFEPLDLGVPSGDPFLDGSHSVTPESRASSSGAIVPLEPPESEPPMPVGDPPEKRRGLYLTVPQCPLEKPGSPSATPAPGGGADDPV

Test [2] has as its target Voltage-gated L-type calcium channel (Rattus norvegicus, UniProt P22002+Q02485+P27732). Description: Antagonist activity at L-type calcium channel in rat aorta. It counts as functional, tissue-based. An outline of the steps: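 Rat aorta rings contracted near-maximally with KCl. Test compound added at increasing doses, and IC50 taken for inhibition of force as a functional L-type calcium channel read-out.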

Test [3] deals with T1, Voltage-dependent T-type calcium channel subunit alpha-1H. Description: Antagonist activity at human alpha1H T-type calcium channel expressed in HEK293 cells by patch clamp technique. It counts as functional, cell-based. An outline of the steps:
as §1

A short description of test [4]: Ratio of IC50 for L-type calcium channel in rat aorta method to IC50 for human T-type calcium channel in patch clamp method. The class given is tissue-based.

As to `CCOC(=O)CN(c1cccc(Cl)c1)S(=O)(=O)c1cccc(NC(=O)CN(C)C(=O)OCc2ccccc2)c1`, the inhibition in test [1] came out at 35%.

As to `CC(=O)Nc1cccc(S(=O)(=O)N(CC(=O)OC(C)C)c2cccc(Cl)c2)c1`, in test [1], the inhibition amounted to 0%.

Take `CC(C)OC(=O)CN(c1cccc(Cl)c1)S(=O)(=O)c1cccc(NC(=O)CCNC(=O)OCc2ccccc2)c1`: the inhibition in test [1] was determined as 73%. Besides, the IC50 in test [2] was 17000 nM; in test [3] it was 420 nM. The Ratio IC50 in test [4] was 41.

As for `CC(=O)N(CCCN(C)S(=O)(=O)c1ccc(Oc2ccccc2)cc1)Cc1cccc(Cl)c1`, the inhibition in test [1] was 30%.

Regarding `CC(=O)N(CCCN(C)C(=O)c1ccc(Oc2ccccc2)cc1)Cc1cccc(Cl)c1`, the inhibition in test [1] was 5%.

Regarding `CC(C)OC(=O)CN(c1cccc(Cl)c1)S(=O)(=O)c1cccc(NC(=O)CCc2ccccc2)c1`, the IC50 in test [2] was greater than 30000 nM; in test [3], 540 nM. In addition, the Ratio IC50 in test [4] was greater than 55.

For `CC1=C(C(=O)OC(C)C)C(c2cccc(Cl)c2)N(CCCN(C)C(=O)c2ccc(Oc3ccccc3)cc2)C(=O)N1` (single isomer, unassigned; enantiomer 2), the IC50 in test [2] is 3800 nM; in test [3], 650 nM.

As for `CC1=C(C(=O)OC(C)C)C(c2cccc(Cl)c2)N(CCCN(C)C(=O)c2ccc(Oc3ccccc3)cc2)C(=O)N1` (single isomer, unassigned; enantiomer 1), the half-maximal inhibitory concentration (IC50) in test [3] was 180 nM.

As for `CC(C)OC(=O)CN(c1cccc(Cl)c1)S(=O)(=O)c1cccc(NC(=O)CN(C)C(=O)OCc2ccccc2)c1`, the inhibition in test [1] came out at 78%. Besides, the IC50 in test [2] was 15000 nM; in test [3] it was 240 nM. The Ratio IC50 in test [4] turned out to be 62.

In the case of `CC(C)CCCN(c1cccc(Cl)c1)S(=O)(=O)c1cccc(NC(=O)CN(C)C(=O)OCc2ccccc2)c1`, the half-maximal inhibitory concentration (IC50) came to 12000 nM in test [2] and 180 nM in test [3]. Further, in test [4], the Ratio IC50 amounted to 67.

In the case of `CN(CC(=O)Nc1cccc(S(=O)(=O)N(CC(=O)O)c2cccc(Cl)c2)c1)C(=O)OCc1ccccc1`, the inhibition in test [1] worked out at 11%.

Consider `COCC(=O)O[C@]1(CCN(C)CCCc2nc3ccccc3[nH]2)CCc2cc(F)ccc2[C@@H]1C(C)C` [MIBEFRADIL], for which the concentration for half-maximal inhibition (IC50) in test [2] was 7000 nM.

As to `CN(C)CCNC(=O)CN(c1cccc(Cl)c1)S(=O)(=O)c1cccc(NC(=O)CN(C)C(=O)OCc2ccccc2)c1`, in test [1], the inhibition was found to be 22%.

In the case of `CC1=C(C(=O)OC(C)C)C(c2cccc(Cl)c2)N(CCCN(C)C(=O)c2ccc(Oc3ccccc3)cc2)C(=O)N1` (stereo unspecified), the IC50 in test [2] turned out to be 2100 nM; in test [3], 250 nM.

For `CN(CC(=O)Nc1cccc(S(=O)(=O)N(Cc2ccccc2)c2cccc(Cl)c2)c1)C(=O)OCc1ccccc1`, the IC50 was found to be 12000 nM in test [2] and 110 nM in test [3]. Besides, the Ratio IC50 in test [4] came out at 109.

Regarding `CC(C)OC(=O)CN(c1cccc(Cl)c1)S(=O)(=O)c1cccc(NC(=O)Cc2ccccc2)c1`, the inhibition in test [1] was found to be 40%.

Regarding `CC(C)NC(=O)CN(c1cccc(Cl)c1)S(=O)(=O)c1cccc(NC(=O)CN(C)C(=O)OCc2ccccc2)c1`, the IC50 was greater than 30000 nM in test [2] and 1700 nM in test [3]. The Ratio IC50 in test [4] was greater than 17.

`CC(C)OC(=O)c1ccc(NC(=O)CCc2ccccc2)cc1-c1cccc(Cl)c1`: the inhibition in test [1] stood at 6%.

In the case of `CC(=O)N(CCCN(C)S(=O)(=O)c1ccc(Oc2ccccc2)cc1)C(CC(=O)OC(C)C)c1cccc(Cl)c1` (stereo unspecified), the inhibition in test [1] amounted to 17%.

Regarding `CC(C)OC(=O)c1ccc(NC(=O)CN(C)C(=O)OCc2ccccc2)cc1-c1cccc(Cl)c1`, the inhibition in test [1] amounted to 24%.
